{"source": "ChEMBL document CHEMBL2177002", "about": "“Antifungal spectrum, in vivo efficacy, and structure-activity relationship of ilicicolin h” (ACS Med Chem Lett, 2012)", "key": {"Cryptococcus neoformans [1]": {"tested_on": "Cryptococcus neoformans", "assay": "Antifungal activity against Cryptococcus neoformans MY 2061 after 40 hrs by NCCLS broth microdilution method", "assay_type": "functional", "conditions": "MY 2061, 40 h"}, "[2]": {"assay": "Inhibition of ubiquinol:cytochrome c reductase in presence of 50% mouse plasma", "assay_type": "cell-free", "method_in_brief": "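Cytochrome c reductase assay run with mouse plasma added at increasing percentages, up to 50%, to gauge the effect of plasma protein binding on inhibition.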"}, "[3]": {"assay": "Half life in mouse", "assay_type": "ADME, organism-based", "conditions": "in vivo"}, "[4]": {"assay": "Selectivity ratio of IC50 for bovine NADH:cytochrome c oxidoreductase to IC50 for Saccharomyces cerevisiae MY 2141 NADH:cytochrome c oxidoreductase"}, "[5]": {"assay": "Inhibition of rhesus monkey liver NADH:cytochrome c oxidoreductase", "parameters": "species or system Macaca mulatta"}, "[6]": {"assay": "Inhibition of rat liver NADH:cytochrome c oxidoreductase"}, "[7]": {"assay": "Inhibition of Candida albicans MY 1055 NADH:cytochrome c oxidoreductase", "conditions": "read-out: IC50"}, "Candida albicans [8]": {"tested_on": "Candida albicans", "assay": "Ratio of MIC for Candida albicans 11 harboring cytochrome b G37C mutant to MIC for wild type Candida albicans", "assay_type": "functional"}, "Candida albicans [9]": {"tested_on": "Candida albicans", "assay": "Ratio of MIC for Candida albicans 14 harboring cytochrome b G37S mutant to MIC for wild type Candida albicans", "assay_type": "functional"}, "Candida albicans [10]": {"tested_on": "Candida albicans", "assay": "Ratio of MIC for Candida albicans 12 harboring cytochrome b Q22E mutant to MIC for wild type Candida albicans", "assay_type": "functional"}, "Candida albicans [11]": {"tested_on": "Candida albicans", "assay": "Ratio of MIC for Candida albicans 8 harboring cytochrome b G37S mutant to MIC for wild type Candida albicans", "assay_type": "functional"}, "Candida albicans [12]": {"tested_on": "Candida albicans", "assay": "Ratio of MIC for Candida albicans 5 harboring cytochrome b G37S mutant to MIC for wild type Candida albicans", "assay_type": "functional"}, "Candida albicans [13]": {"tested_on": "Candida albicans", "assay": "Ratio of MIC for Candida albicans 7 harboring cytochrome b G37D mutant to MIC for wild type Candida albicans", "assay_type": "functional"}, "Candida albicans [14]": {"tested_on": "Candida albicans", "assay": "Ratio of MIC for Candida albicans 3 harboring cytochrome b G37D mutant to MIC for wild type Candida albicans", "assay_type": "functional"}, "Candida albicans [15]": {"tested_on": "Candida albicans", "assay": "Ratio of MIC for Candida albicans 5 harboring cytochrome b G37D mutant to MIC for wild type Candida albicans", "assay_type": "functional"}, "[16]": {"assay": "Inhibition of Saccharomyces cerevisiae MY 2141 NADH:cytochrome c oxidoreductase"}, "[17]": {"assay": "Inhibition of Saccharomyces cerevisiae MY 2141 cytochrome b-c1 complex Qn site in ubiquinol:Cytochrome c reductase"}, "[18]": {"assay": "Inhibition of Saccharomyces cerevisiae MY 2141 electron transport protein complex 4 using ascorbate/TMPD as substrate assessed as decrease in oxygen consumption measured for 3 mins"}, "[19]": {"assay": "Inhibition of Saccharomyces cerevisiae MY 2141 electron transport protein complex 2/3 using succinate as substrate assessed as decrease in oxygen consumption measured for 3 mins"}, "[20]": {"assay": "Inhibition of Saccharomyces cerevisiae MY 2141 electron transport protein complex 1/3 using glycerol-3-phosphate as substrate assessed as decrease in oxygen consumption measured for 3 mins"}, "[21]": {"assay": "Inhibition of Saccharomyces cerevisiae MY 2141 electron transport protein complex 1/3 using ethanol as substrate assessed as decrease in oxygen consumption measured for 3 mins"}, "Candida albicans [22]": {"tested_on": "Candida albicans", "assay": "Antifungal activity against Candida albicans MY 1055 assessed as inhibition of whole cell oxygen consumption at 0.003 ug/mL after 15 mins", "assay_type": "functional", "conditions": "MY 1055, 0.25 h"}, "Saccharomyces cerevisiae [23]": {"tested_on": "Saccharomyces cerevisiae", "assay": "Antifungal activity against Saccharomyces cerevisiae MY 2141 assessed as inhibition of whole cell oxygen consumption at 0.003 ug/mL after 15 mins", "assay_type": "functional", "conditions": "MY 2141, 0.25 h"}, "Candida albicans [24]": {"tested_on": "Candida albicans", "assay": "Antifungal activity against Candida albicans MY 1055 in glucose-based medium after 24 hrs by NCCLS broth microdilution method", "assay_type": "functional", "conditions": "MY 1055, 24 h"}, "Nakaseomyces glabratus": {"tested_on": "Nakaseomyces glabratus", "assay": "Antifungal activity against Candida glabrata CLY 574 after 24 hrs by NCCLS broth microdilution method", "assay_type": "functional", "conditions": "CLY 574, 24 h"}, "Candida albicans [25]": {"tested_on": "Candida albicans", "assay": "Antifungal activity against Candida albicans SC 53124 after 24 hrs by NCCLS broth microdilution method", "assay_type": "functional", "conditions": "SC 53124, 24 h"}, "Pichia kudriavzevii": {"tested_on": "Pichia kudriavzevii", "assay": "Antifungal activity against Candida krusei CLY 549 after 24 hrs by NCCLS broth microdilution method", "assay_type": "functional", "conditions": "CLY 549, 24 h"}, "Clavispora lusitaniae": {"tested_on": "Clavispora lusitaniae", "assay": "Antifungal activity against Candida lusitaniae MY 1396 after 24 hrs by NCCLS broth microdilution method", "assay_type": "functional", "conditions": "MY 1396, 24 h"}, "Candida parapsilosis": {"tested_on": "Candida parapsilosis", "assay": "Antifungal activity against Candida parapsilosis ATCC 22019 after 24 hrs by NCCLS broth microdilution method", "assay_type": "functional", "conditions": "Lodderomyces parapsilosis, ATCC 22019, 24 h"}, "Cryptococcus neoformans [26]": {"tested_on": "Cryptococcus neoformans", "assay": "Antifungal activity against Cryptococcus neoformans H 99 after 40 hrs by NCCLS broth microdilution method", "assay_type": "functional", "conditions": "H 99, 40 h"}, "Aspergillus fumigatus": {"tested_on": "Aspergillus fumigatus", "assay": "Antifungal activity against Aspergillus fumigatus MF 5668 after 24 hrs by NCCLS broth microdilution method", "assay_type": "functional", "conditions": "MF 5668, 24 h"}, "Candida albicans [27]": {"tested_on": "Candida albicans", "assay": "Antifungal activity against Candida albicans MY 1055 infected in DBA/2 mouse assessed as reduction in kidney fungal burden at 50 mg/kg, po bid administered 2 days post infection measured after 4 days relative to vehicle-treated control", "assay_type": "functional, organism-based", "parameters": "dose 50 mg/kg", "method_in_brief": "(§1)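 DBA/2 mice infected intravenously with 5.4 × 10⁴ cfu of C. albicans MY1055. Dosed orally twice daily for 2 days in 10% aqueous DMSO at 50, 25, 12.5 and 6.25 mg/kg. Kidney Candida burden determined 4 days after infection and compared with vehicle-treated controls by Excel t test (p < 0.05). ED90 is the dose giving 90% reduction of kidney C. albicans.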"}, "Candida albicans [28]": {"tested_on": "Candida albicans", "assay": "Antifungal activity against Candida albicans MY 1055 infected in DBA/2 mouse assessed as reduction in kidney fungal burden administered as po bid for 2 days post infection measured after 4 days", "assay_type": "functional", "conditions": "MY 1055, Kidney", "method_in_brief": "as §1"}, "Candida albicans [29]": {"tested_on": "Candida albicans", "assay": "Antifungal activity against Candida albicans MY 1055 infected in DBA/2 mouse assessed as reduction in kidney fungal burden administered as ip tid", "assay_type": "functional", "conditions": "MY 1055, Kidney"}, "Aspergillus flavus": {"tested_on": "Aspergillus flavus", "assay": "Antifungal activity against Aspergillus flavus MF 383 after 24 hrs by NCCLS broth microdilution method", "assay_type": "functional, organism-based"}, "Candida albicans [30]": {"tested_on": "Candida albicans", "assay": "Antifungal activity against Candida albicans MY 1055 infected in DBA/2 mouse assessed as reduction in kidney fungal burden administered as iv tid after 24 hrs", "assay_type": "functional", "conditions": "MY 1055, Kidney", "method_in_brief": "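Abbreviated 24 h version of the disseminated C. albicans kidney-burden model in mice. Dosing intravenous, thrice daily, at total doses of 50 or 25 mg/kg/day. Kidney burden compared with controls by Excel t test (p < 0.05). ED90 expressed as mg/kg/day.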"}, "Cryptococcus neoformans [31]": {"tested_on": "Cryptococcus neoformans", "assay": "Antifungal activity against Cryptococcus neoformans MY 2061 infected in DBA/2 mouse assessed as reduction in spleen fungal burden at 50 mg/kg, po bid", "assay_type": "functional, organism-based", "parameters": "dose 50 mg/kg", "method_in_brief": "(§2)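 Mice with disseminated C. neoformans MY2061 infection (8 × 10⁵ cfu/mouse). Dosed twice daily at 100 or 50 mg/kg, oral or intraperitoneal, in 5% aqueous DMSO. Spleen burden measured as log cfu/g of spleen and compared by Excel t test (p < 0.05).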"}, "Cryptococcus neoformans [32]": {"tested_on": "Cryptococcus neoformans", "assay": "Antifungal activity against Cryptococcus neoformans MY 2061 infected in DBA/2 mouse assessed as reduction in spleen fungal burden at 100 mg/kg, ip bid", "assay_type": "functional, organism-based", "parameters": "dose 100 mg/kg", "method_in_brief": "as §2"}, "Saccharomyces cerevisiae [33]": {"tested_on": "Saccharomyces cerevisiae", "assay": "Antifungal activity against Saccharomyces cerevisiae MY 2141 in glycerol-based medium after 24 hrs by NCCLS broth microdilution method", "assay_type": "functional", "conditions": "MY 2141, 24 h"}}, "note": "The source made the active and inactive calls. No cut-off for these calls is given here.", "data": [{"smiles": "C/C=C/[C@@H]1[C@H]2C[C@@H](C)CC[C@@H]2C(C)=C[C@H]1C(=O)c1c(O)c(-c2ccc(O)cc2)c[nH]c1=O", "note": "[ILICICOLIN H]", "values": [{"measurement": "MIC", "setting": "Cryptococcus neoformans [1]", "result": 0.1, "unit": "µg/mL"}, {"measurement": "inhibition", "setting": "[2]", "result": "inactive"}, {"measurement": "half-life", "setting": "[3]", "result": 2.5, "unit": "h"}, {"measurement": "Ratio IC50", "setting": "[4]", "result": "> 70"}, {"measurement": "IC50", "setting": "[5]", "result": 0.5, "unit": "µg/mL"}, {"measurement": "IC50", "setting": "[6]", "result": 1.5, "unit": "µg/mL"}, {"measurement": "IC50", "setting": "[7]", "result": 1.85, "unit": "nM"}, {"measurement": "Ratio", "setting": "Candida albicans [8]", "result": 250}, {"measurement": "Ratio", "setting": "Candida albicans [9]", "result": 250}, {"measurement": "Ratio", "setting": "Candida albicans [10]", "result": 250}, {"measurement": "Ratio", "setting": "Candida albicans [11]", "result": 250}, {"measurement": "Ratio", "setting": "Candida albicans [12]", "result": 250}, {"measurement": "Ratio", "setting": "Candida albicans [13]", "result": 250}, {"measurement": "Ratio", "setting": "Candida albicans [14]", "result": 250}, {"measurement": "Ratio", "setting": "Candida albicans [15]", "result": 250}, {"measurement": "IC50", "setting": "[16]", "result": 2.31, "unit": "nM"}, {"measurement": "IC50", "setting": "[17]", "result": 3, "unit": "nM"}, {"measurement": "IC50", "setting": "[18]", "result": "> 10", "unit": "µg/mL"}, {"measurement": "IC50", "setting": "[19]", "result": 1, "unit": "µg/mL"}, {"measurement": "IC50", "setting": "[20]", "result": 0.02, "unit": "µg/mL"}, {"measurement": "IC50", "setting": "[21]", "result": 0.008, "unit": "µg/mL"}, {"measurement": "inhibition at 0.003 µg/mL", "setting": "Candida albicans [22]", "result": 100, "unit": "%"}, {"measurement": "inhibition at 0.003 µg/mL", "setting": "Saccharomyces cerevisiae [23]", "result": 100, "unit": "%"}, {"measurement": "MIC", "setting": "Candida albicans [24]", "result": "> 50", "unit": "µg/mL"}, {"measurement": "MIC", "setting": "Nakaseomyces glabratus", "result": 0.01, "unit": "µg/mL"}, {"measurement": "MIC", "setting": "Candida albicans [25]", "result": 0.01, "unit": "µg/mL"}, {"measurement": "MIC", "setting": "Pichia kudriavzevii", "result": 0.01, "unit": "µg/mL"}, {"measurement": "MIC", "setting": "Clavispora lusitaniae", "result": 0.01, "unit": "µg/mL"}, {"measurement": "MIC", "setting": "Candida parapsilosis", "result": 0.01, "unit": "µg/mL"}, {"measurement": "MIC", "setting": "Cryptococcus neoformans [26]", "result": 0.1, "unit": "µg/mL"}, {"measurement": "MIC", "setting": "Aspergillus fumigatus", "result": 0.08, "unit": "µg/mL"}, {"measurement": "Activity", "setting": "Candida albicans [27]", "result": "Active"}, {"measurement": "ED90", "setting": "Candida albicans [28]", "result": 15.4, "unit": "mg/kg"}, {"measurement": "ED90", "setting": "Candida albicans [29]", "result": 0.01, "unit": "mg/kg"}, {"measurement": "Activity", "setting": "Aspergillus flavus", "result": "inactive"}, {"measurement": "ED90", "setting": "Candida albicans [30]", "result": 22.3, "unit": "mg/kg/day"}, {"measurement": "Activity", "setting": "Cryptococcus neoformans [31]", "result": "Active"}, {"measurement": "Activity", "setting": "Cryptococcus neoformans [32]", "result": "Active"}, {"measurement": "MIC", "setting": "Saccharomyces cerevisiae [33]", "result": 0.012, "unit": "µg/mL"}]}]}
